Test results as given in article PMC11261800 (Heliyon, 2024).

Test system: HaCaT cells
Experiment: Proliferation of HaCaT keratinocytes, CCK-8
Assay type: cell-based, human
Conditions: 100 μM, positive control, 72 h, 0.4 % serum
In short: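 HaCaT keratinocytes, grown at 37 °C in DMEM with 10 % (v/v) FBS, were seeded at 5 × 10^3 cells/well and cultured for 24 h. They were then serum-starved for 24 h in DMEM with 0.4 % serum and exposed to test sample in the same medium for 72 h. After 2 h in 10 % CCK-8, A450 was read. Proliferative activity = (A2−A1)/(A3−A1) × 100 %, against untreated cells and cell-free blank; mean ± SD, n = 3.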

B1: Epidermal growth factor (protein, UniProt P01133 23-1207, looked up)
Pro-epidermal growth factor: PQHWSCPEGTLAGNGNSTCVGPAPFLIFSHGNSIFRIDTEGTNYEQLVVDAGVSVIMDFHYNEKRIYWVDLERQLLQRVFLNGSRQERVCNIEKNVSGMAINWINEEVIWSNQQEGIITVTDMKGNNSHILLSALKYPANVAVDPVERFIFWSSEVAGSLYRADLDGVGVKALLETSEKITAVSLDVLDKRLFWIQYNREGSNSLICSCDYDGGSVHISKHPTQHNLFAMSLFGDRIFYSTWKMKTIWIANKHTGKDMVRINLHSSFVPLGELKVVHPLAQPKAEDDTWEPEQKLCKLRKGNCSSTVCGQDLQSHLCMCAEGYALSRDRKYCEDVNECAFWNHGCTLGCKNTPGSYYCTCPVGFVLLPDGKRCHQLVSCPRNVSECSHDCVLTSEGPLCFCPEGSVLERDGKTCSGCSSPDNGGCSQLCVPLSPVSWECDCFPGYDLQLDEKSCAASGPQPFLLFANSQDIRHMHFDGTDYGTLLSQQMGMVYALDHDPVENKIYFAHTALKWIERANMDGSQRERLIEEGVDVPEGLAVDWIGRRFYWTDRGKSLIGRSDLNGKRSKIITKENISQPRGIAVHPMAKRLFWTDTGINPRIESSSLQGLGRLVIASSDLIWPSGITIDFLTDKLYWCDAKQSVIEMANLDGSKRRRLTQNDVGHPFAVAVFEDYVWFSDWAMPSVMRVNKRTGKDRVRLQGSMLKPSSLVVVHPLAKPGADPCLYQNGGCEHICKKRLGTAWCSCREGFMKASDGKTCLALDGHQLLAGGEVDLKNQVTPLDILSKTRVSEDNITESQHMLVAEIMVSDQDDCAPVGCSMYARCISEGEDATCQCLKGFAGDGKLCSDIDECEMGVPVCPPASSKCINTEGGYVCRCSEGYQGDGIHCLDIDECQLGEHSCGENASCTNTEGGYTCMCAGRLSEPGLICPDSTPPPHLREDDHHYSVRNSDSECPLSHDGYCLHDGVCMYIEALDKYACNCVVGYIGERCQYRDLKWWELRHAGHGQQQKVIVVAVCVVVLVMLLLLSLWGAHYYRTQKLLSKNPKNPYEESSRDVRSRRPADTEDGMSSCPQPWFVVIKEHQDLKNGGQPVAGEDGQAADGSMQPTSWRQEPQLCGMGTEQGCWIPVSSDKGSCPQVMERSFHMPSYGTQTLEGGVEKPHSLLSANPLWQQRALDPPHQMELTQ
modifications: Pro-epidermal growth factor
In the case of B1, the “cell viability (proliferation of HaCaT keratinocytes)” value is reported as 106.76%.
